Test results as given in ChEMBL document CHEMBL1124457, “In vitro antiproliferative activity of 4-substituted 2-(2-hydroxyphenyl)thiazolines on murine leukemia cells” (J Med Chem, 1989).
Converted amounts (≈) assume the structure as drawn.

Tests used:
L1210 [1] = test: Percent of control growth in L1210 cells by addition of 5 uM compound as iron(II) chelate (FeCl3); assay type: functional, Mus musculus; conditions: in the assay text read “iron(III) chelate” for “iron(II) chelate”
Outline: (§1)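 In L1210 iron-reversal runs, FeCl3 aqueous stock was premixed 1:1 molar with chelator stock until an intense purple colour developed, then added to the cells. Growth was compared with chelator alone, FeCl3 alone and DMSO alone. Cells were counted electronically and growth read 48 h after ligand addition as % of control ± SE.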

L1210 [2] = test: Antiproliferative activity of compound expressed as concentration that inhibits 50% of growth of L1210 leukemic cell suspension from 24 to 48 hr after compound addition.; assay type: functional, cell-based; conditions: Mus musculus
Outline: (§2)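 Cells grown in RPMI 1640 with L-glutamine, 10% defined equine serum, 2% Mopes-Hepes buffer (pH 7.40), penicillin and streptomycin. Tested in log phase (0.5 × 10^5–2 × 10^6 cells/mL), in duplicate. Compound given as 10-µL DMSO stock (one ester in ethanol), with solvent-spiked controls.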

P388 [3] = test: Antiproliferative activity of compound expressed as concentration that inhibits 50% of growth of P388 leukemic cell suspension from 24 to 48 hr after compound addition; assay type: functional, cell-based; conditions: Mus musculus; outline: as §2
L1210 [4] = test: Percent viability against L1210 leukemic cells at 50 uM; assay type: functional, Mus musculus
L1210 [5] = test: Percent viability against L1210 leukemic cells 48 hr after compound addition at 35 uM concentration; assay type: functional, Mus musculus
Outline: (§3)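 Leukemia cells in RPMI 1640 with 10% defined equine serum and Mopes-Hepes buffer (pH 7.40). Compound added from DMSO stock. Viable cells scored by trypan blue exclusion 48 h after compound addition.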

[6] = Solubility in phosphate-buffered saline (PBS) at pH 7.1; assay type: physicochemical
L1210 [7] = test: Percent viability against L1210 leukemic cells at 0 uM; assay type: functional, Mus musculus
L1210 [8] = test: Percent of control growth in L1210 cells by addition of 5 uM of iron-free compound; assay type: functional, Mus musculus; outline: as §1
P388 [9] = test: Percent viability against P388 leukemic cells 48 hr after compound addition at 25 uM concentration; assay type: functional, Mus musculus; outline: as §3
V79 (Cricetulus griseus) = test: Tritiated thymidine uptake is estimated after incubation of 120 min with compound(50 uM) and the radiolabel
[10] = Partition ratio in 1-octanol / phosphate-buffered saline system.; assay type: physicochemical; conditions: buffer
Outline: (§4)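 Compound film was left by evaporating an alcohol solution under nitrogen. 5 mL each of 1-octanol and PBS (pH 7.1) were added, sealed under nitrogen and agitated 3 h at 27 °C. Each layer was measured by absorbance at 247 nm against Beer's plots (1.25–10 or 3.25–50 μM).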

L1210 [11] = test: Percent viability against L1210 leukemic cells 48 hr after compound addition at 100 uM concentration; assay type: functional, Mus musculus; outline: as §3
P388 [12] = test: Percent viability against P388 leukemic cells 48 hr after compound addition at 100 uM concentration; ND= Not defined; assay type: functional, cell-based; conditions: Mus musculus; outline: as §3
L1210 [13] = test: Antiproliferative activity, concentration that inhibits 50% of growth of L1210 leukemic cell suspension from 24 to 48 hr after compound addition.; assay type: functional, cell-based; conditions: Mus musculus; outline: as §2
P388 [14] = test: Antiproliferative activity of compound expressed as concentration that inhibits 50% of growth of P388 leukemic cell suspension from 24 to 48 hr after compound addition; ND= Not defined; assay type: functional, cell-based, Mus musculus; outline: as §2
L1210 [15] = test: Percent viability against L1210 leukemic cells at 100 uM; assay type: functional, Mus musculus
L1210 [16] = test: Percent of control growth in L1210 cells by addition of 100 uM compound as […] chelate (FeCl3); assay type: functional, Mus musculus; outline: as §1
L1210 [17] = test: Percent viability against L1210 leukemic cells 48 hr after compound addition at 100 uM; assay type: functional, Mus musculus; outline: as §3
P388 [18] = test: Percent viability against P388 leukemic cells 48 hr after compound addition at 100 uM; assay type: functional, Mus musculus; outline: as §3
L1210 [19] = test: Percent viability against L1210 leukemic cells at 200 uM; assay type: functional, Mus musculus
L1210 [20] = test: Percent of control growth in L1210 cells by addition of 100 uM of iron-free compound; assay type: functional, Mus musculus; outline: as §1
L1210 [21] = test: Antiproliferative activity of compound expressed as concentration that inhibits 50% of growth of L1210 leukemic cell suspension from 24 to 48 h after compound addition; assay type: functional, cell-based; conditions: Mus musculus; outline: as §2
[22] = Partition ratio in 1-octanol / phosphate-buffered saline system; assay type: physicochemical; conditions: buffer; outline: as §4
P388 [23] = test: Percent viability against P388 leukemic cells 48 hr after compound addition at 100 uM concentration; assay type: functional, Mus musculus; outline: as §3
L1210 [24] = test: Percent of control growth in L1210 cells by addition of 25 uM compound as […] chelate (FeCl3); assay type: functional, Mus musculus; outline: as §1
L1210 [25] = test: Percent of control growth in L1210 cells by addition of 25 uM of iron-free compound; assay type: functional, Mus musculus; outline: as §1
L1210 [26] = test: Percent viability against L1210 leukemic cells at 25 uM; assay type: functional, Mus musculus

Row | SMILES | IC50 (L1210 [2]) [µM] | IC50 (P388 [3]) [µM] | Viability (L1210 [4]) [%] | solubility [6] [µM] | Viability (L1210 [7]) [%] | Ratio [10] | Viability (L1210 [11]) [%] | Viability (L1210 [15]) [%] | Viability (L1210 [17]) [%] | Viability (P388 [18]) [%] | Viability (L1210 [19]) [%] | Ratio [22] | Viability (P388 [23]) [%] | also measured
1 | O=C(NCCCCN(CCCCNC(=O)C1CSC(c2ccccc2O)=N1)Cc1ccccc1)C1CSC(c2ccccc2O)=N1 (centres undefined) | 3 | 1 | 0 | 15 (≈ 9.9 µg/mL) | 87 | 0.96 |  |  |  |  |  |  |  | Control of growth (L1210 [1]): 21%; Viability (L1210 [5]): 6%; Control of growth (L1210 [8]): 22%; Viability (P388 [9]): 15%; Control (V79 (Cricetulus griseus)): 48%
2 | CCOC(=N)c1ccccc1O |  |  |  |  |  |  | >99 |  |  |  |  |  |  | Viability (P388 [12]): Not defined; IC50 (L1210 [13]): > 200 µM; IC50 (P388 [14]): Not defined
3 | COC(=O)C1CSC(c2ccccc2O)=N1 (centres undefined) | 14 | 18 | 36 | 50 (≈ 11.9 µg/mL) | 99 | 11.75 |  | 46 | 87 | 85 | 42 |  |  | Control of growth (L1210 [16]): 98%; Control of growth (L1210 [20]): 4%
4 | O=C(O)C1CSC(c2ccccc2O)=N1 (centres undefined) |  | 17 | 81 | 75 (≈ 16.7 µg/mL) | 94 |  |  | 54 | 92 | 77 | 42 | 0.03 |  | IC50 (L1210 [21]): 25 µM
5 | NC(=O)NO [HYDROXYUREA] | 85 | 32 |  |  |  |  | 97 |  |  |  |  |  | 96 | 
6 | CC(=O)N(CCCCNC(=O)C1CSC(c2ccccc2O)=N1)CCCCNC(=O)C1CSC(c2ccccc2O)=N1 (centres undefined) | 21 | 12 | 100 | 10 (≈ 6.12 µg/mL) | 99 |  | 95 | 40 |  |  | 27 | > 7 | 85 | Control of growth (L1210 [24]): 68%; Control of growth (L1210 [25]): 29%; Viability (L1210 [26]): 92%
